Results as given in ChEMBL document CHEMBL3808300, “Atropisomer Control in Macrocyclic Factor VIIa Inhibitors” (J Med Chem, 2016).

Experiments:
[1] = biological target: Coagulation factor VII/tissue factor (Homo sapiens, UniProt P08709); assay: Inhibition of recombinant human Tissue factor/factor 7a using S2288 as substrate after 30 to 60 mins; type: protein-complex assay
In short: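 Enzyme is recombinant human TF/FVIIa complex, assayed at 25 °C. Ki is the mean of two experiments, and the method is the published protocol.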

Coagulation factor X = Coagulation factor X (Homo sapiens, UniProt P00742); assay: Inhibition of purified human factor 10a using S2765 as substrate after 30 to 60 mins
In short: (§1)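 Purified human enzyme, run at 25 °C. The reported Ki is the average of two experiments. The full protocol follows a previously published method.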

Coagulation factor XI = Coagulation factor XI (Homo sapiens, UniProt P03951); assay: Inhibition of purified human factor 11a after 30 to 60 mins; in short: as §1
Prothrombin = Prothrombin (Homo sapiens, UniProt P00734); assay: Inhibition of purified human thrombin after 30 to 60 mins; in short: as §1
Trypsin = Trypsin (Homo sapiens, UniProt P07477+P07478+P35030); assay: Inhibition of purified human trypsin after 30 to 60 mins; type: protein assay; in short: as §1
Kallikrein-1 = Kallikrein-1 (Homo sapiens, UniProt P06870); assay: Inhibition of purified human tissue kallikrein 1 using H-D-Val-Leu-Arg-AFC as substrate
In short: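 Uses purified human tissue kallikrein 1 at 37 °C. Ki is averaged from two independent experiments. The procedure follows an earlier published protocol.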

Chain of Coagulation factor VII/tissue factor (P08709 61-212 limits assumed): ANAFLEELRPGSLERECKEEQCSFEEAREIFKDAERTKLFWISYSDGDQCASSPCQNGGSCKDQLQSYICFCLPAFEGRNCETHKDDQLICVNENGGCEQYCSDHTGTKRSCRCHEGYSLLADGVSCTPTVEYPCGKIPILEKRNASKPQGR
Chain of Coagulation factor VII/tissue factor (P08709 213-466 limits assumed): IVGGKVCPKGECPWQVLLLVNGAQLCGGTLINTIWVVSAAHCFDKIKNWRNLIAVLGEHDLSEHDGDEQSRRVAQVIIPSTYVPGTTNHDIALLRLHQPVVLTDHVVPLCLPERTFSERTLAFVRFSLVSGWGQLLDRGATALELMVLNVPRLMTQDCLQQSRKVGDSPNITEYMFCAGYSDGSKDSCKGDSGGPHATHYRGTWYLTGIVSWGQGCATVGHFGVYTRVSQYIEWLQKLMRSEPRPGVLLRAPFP
Chain of Coagulation factor VII/tissue factor (P13726 33-295 partner limits assumed): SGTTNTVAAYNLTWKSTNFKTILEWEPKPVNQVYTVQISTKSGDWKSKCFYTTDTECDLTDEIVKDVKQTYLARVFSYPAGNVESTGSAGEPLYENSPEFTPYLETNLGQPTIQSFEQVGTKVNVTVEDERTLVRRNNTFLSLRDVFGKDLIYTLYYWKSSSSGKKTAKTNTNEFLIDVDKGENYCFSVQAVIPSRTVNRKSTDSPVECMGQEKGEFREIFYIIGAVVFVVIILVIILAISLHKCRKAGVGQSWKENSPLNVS
Chain of Coagulation factor XI (P03951 19-387 limits assumed): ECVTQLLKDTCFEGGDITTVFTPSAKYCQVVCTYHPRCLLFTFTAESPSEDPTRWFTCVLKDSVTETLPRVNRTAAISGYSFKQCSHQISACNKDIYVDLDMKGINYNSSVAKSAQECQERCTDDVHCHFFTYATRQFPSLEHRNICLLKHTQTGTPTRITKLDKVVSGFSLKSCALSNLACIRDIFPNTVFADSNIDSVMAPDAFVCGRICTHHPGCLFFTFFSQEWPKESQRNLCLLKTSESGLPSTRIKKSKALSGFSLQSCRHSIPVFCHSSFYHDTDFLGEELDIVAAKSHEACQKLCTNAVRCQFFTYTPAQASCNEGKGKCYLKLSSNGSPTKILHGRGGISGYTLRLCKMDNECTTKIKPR
Chain of Coagulation factor XI (P03951 388-625 limits assumed): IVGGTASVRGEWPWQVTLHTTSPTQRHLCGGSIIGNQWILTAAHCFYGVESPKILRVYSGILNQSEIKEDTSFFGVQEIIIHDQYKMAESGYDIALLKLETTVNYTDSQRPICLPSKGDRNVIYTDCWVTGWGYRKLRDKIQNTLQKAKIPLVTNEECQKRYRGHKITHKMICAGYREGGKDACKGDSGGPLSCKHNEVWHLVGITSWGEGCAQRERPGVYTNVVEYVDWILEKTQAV
Chain of Kallikrein-1 (P06870 whole entry): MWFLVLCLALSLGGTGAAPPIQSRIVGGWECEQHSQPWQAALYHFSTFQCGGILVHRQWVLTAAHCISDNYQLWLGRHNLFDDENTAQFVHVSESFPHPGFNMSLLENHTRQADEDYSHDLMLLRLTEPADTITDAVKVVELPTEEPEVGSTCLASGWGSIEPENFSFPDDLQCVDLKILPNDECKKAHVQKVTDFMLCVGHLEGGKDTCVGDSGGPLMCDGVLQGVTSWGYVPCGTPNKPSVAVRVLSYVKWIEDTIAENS
Chain of Coagulation factor X (P00742 41-179 limits assumed): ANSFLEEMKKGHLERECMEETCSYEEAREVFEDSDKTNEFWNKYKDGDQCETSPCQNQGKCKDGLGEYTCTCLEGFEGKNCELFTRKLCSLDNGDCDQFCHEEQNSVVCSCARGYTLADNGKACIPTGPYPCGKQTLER
Chain of Coagulation factor X (P00742 235-488 limits assumed): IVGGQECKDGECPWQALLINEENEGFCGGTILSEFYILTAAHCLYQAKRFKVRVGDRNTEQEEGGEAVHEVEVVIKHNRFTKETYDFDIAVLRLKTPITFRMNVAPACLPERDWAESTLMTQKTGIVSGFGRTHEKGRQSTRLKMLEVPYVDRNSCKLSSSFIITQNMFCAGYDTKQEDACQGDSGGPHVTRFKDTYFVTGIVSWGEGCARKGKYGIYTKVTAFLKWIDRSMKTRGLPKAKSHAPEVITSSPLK

Compound: C[C@H]1COC(=O)Nc2cccc(c2)CNC(=O)C(Nc2ccc3c(N)nccc3c2)c2ccc1cc2 (stereo partly drawn)
- Ki [1]: 0.14 µM
- Ki (Coagulation factor X): 4.5 µM
- Ki (Coagulation factor XI): 9.1 µM
- Ki (Prothrombin): 4.7 µM
- Ki (Trypsin): > 6.2 µM
- Ki (Kallikrein-1): 0.025 µM

Compound: CC1COC(=O)Nc2cccc(c2)CNC(=O)C(Nc2ccc3c(N)nccc3c2)c2ccc1cc2 (stereo not drawn)
- Ki (Coagulation factor X): 2.6 µM
- Ki (Coagulation factor XI): 10.8 µM
- Ki (Prothrombin): > 13 µM

Compound: Cc1cc2ccc1[C@@H](C)COC(=O)Nc1cccc(c1)CNC(=O)[C@H]2Nc1ccc2c(N)nccc2c1
- Ki [1]: 4.51 µM
- Ki (Coagulation factor X): > 13.3 µM
- Ki (Coagulation factor XI): > 14.2 µM
- Ki (Prothrombin): > 11.5 µM
- Ki (Trypsin): > 10 µM
- Ki (Kallikrein-1): 0.031 µM

Compound: C[C@@H]1COC(=O)Nc2cccc(c2)CNC(=O)C(Nc2ccc3c(N)nccc3c2)c2ccc1cc2 (stereo partly drawn)
- Ki [1]: 1.45 µM
- Ki (Coagulation factor X): 6.8 µM
- Ki (Coagulation factor XI): > 11 µM
- Ki (Prothrombin): 7.4 µM
- Ki (Trypsin): > 6.2 µM
- Ki (Kallikrein-1): 0.004 µM

Compound: Nc1nccc2cc(NC3C(=O)NCc4cccc(c4)NC(=O)OCCc4ccc3cc4)ccc12 (stereo not drawn)
- Ki [1]: 0.51 µM
- Ki (Coagulation factor X): 0.61 µM
- Ki (Coagulation factor XI): 5.7 µM
- Ki (Prothrombin): > 13 µM
- Ki (Trypsin): 3.5 µM
- Ki (Kallikrein-1): 0.035 µM

Compound: Cc1cc2ccc1[C@@H](C)COC(=O)Nc1cccc(c1)CNC(=O)[C@@H]2Nc1ccc2c(N)nccc2c1
- Ki [1]: 0.0014 µM
- Ki (Coagulation factor X): > 13.3 µM
- Ki (Coagulation factor XI): > 14.2 µM
- Ki (Prothrombin): > 11.5 µM
- Ki (Trypsin): > 10 µM
- Ki (Kallikrein-1): 0.025 µM
